The source of these data is ChEMBL document CHEMBL1133675, “New substituted 1-(2,3-dihydrobenzo[1, 4]dioxin-2-ylmethyl)piperidin-4-yl derivatives with alpha(2)-adrenoceptor antagonist activity” (J Med Chem, 2000).

The test system of assay [1] is Mus musculus. As to the kind of experiment: In vivo antagonism of guanabenz-induced hypothermia in mice after intraperitoneal administration at a dose of 2.5 mg/kg. Type of assay: functional. As to conditions: ip. The method in brief: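 Male NMRI mice, 30-32 g, 5 per dose; test drug or vehicle given ip, then 5 min later guanabenz 1 mg/kg ip. Rectal temperature read by thermistor probe 25 min after guanabenz. Inhibition means temperature > 36 °C. […] Active dose range = doses inhibiting in more than 80% of animals.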

The subject of assay [2] is Mus musculus. As to the kind of experiment: In vivo antagonism of guanabenz-induced hypothermia in mice after peroral administration; Inactive. It counts as functional, organism-based. In outline: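 Male NMRI mice (30-32 g), five per dose; vehicle or drug by oral gavage, guanabenz 1 mg/kg ip 35 min later. Rectal temperature by thermistor 25 min post-guanabenz; inhibition scored as temperature > 36 °C. […] Active range is doses giving inhibition in more than 80% of mice.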

For assay [3], the target named is T1, Adrenergic receptor alpha-1 (Rattus norvegicus, UniProt P15823+P23944+P43140).
T1 sequence (P15823 whole entry): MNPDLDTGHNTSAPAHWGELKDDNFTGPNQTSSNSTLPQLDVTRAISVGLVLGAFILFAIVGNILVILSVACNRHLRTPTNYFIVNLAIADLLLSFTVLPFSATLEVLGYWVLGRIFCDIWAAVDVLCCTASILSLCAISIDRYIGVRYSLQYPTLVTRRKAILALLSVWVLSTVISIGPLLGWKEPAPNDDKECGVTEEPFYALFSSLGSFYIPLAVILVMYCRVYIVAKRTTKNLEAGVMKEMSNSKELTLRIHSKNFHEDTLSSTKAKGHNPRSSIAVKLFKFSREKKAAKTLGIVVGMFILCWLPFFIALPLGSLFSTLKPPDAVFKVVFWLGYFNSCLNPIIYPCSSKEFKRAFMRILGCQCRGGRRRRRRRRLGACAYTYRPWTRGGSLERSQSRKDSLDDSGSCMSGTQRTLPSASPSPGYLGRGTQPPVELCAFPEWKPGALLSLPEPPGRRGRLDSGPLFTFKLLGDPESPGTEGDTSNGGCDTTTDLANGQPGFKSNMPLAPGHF
T1 sequence (P23944 whole entry): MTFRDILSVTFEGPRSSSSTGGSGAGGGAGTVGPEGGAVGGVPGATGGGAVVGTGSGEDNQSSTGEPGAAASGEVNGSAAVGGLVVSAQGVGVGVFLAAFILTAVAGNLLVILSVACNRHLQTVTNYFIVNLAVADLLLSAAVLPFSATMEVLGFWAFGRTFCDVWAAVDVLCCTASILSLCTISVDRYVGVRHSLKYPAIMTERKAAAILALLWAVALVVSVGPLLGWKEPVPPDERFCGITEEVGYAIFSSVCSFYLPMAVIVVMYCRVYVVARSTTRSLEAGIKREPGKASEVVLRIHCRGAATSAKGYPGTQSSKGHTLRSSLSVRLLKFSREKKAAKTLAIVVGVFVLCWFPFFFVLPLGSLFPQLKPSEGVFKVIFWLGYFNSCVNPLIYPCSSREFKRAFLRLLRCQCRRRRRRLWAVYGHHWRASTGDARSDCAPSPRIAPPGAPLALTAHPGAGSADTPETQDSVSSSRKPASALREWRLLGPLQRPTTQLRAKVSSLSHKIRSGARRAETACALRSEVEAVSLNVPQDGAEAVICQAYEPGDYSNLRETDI
T1 sequence (P43140 whole entry): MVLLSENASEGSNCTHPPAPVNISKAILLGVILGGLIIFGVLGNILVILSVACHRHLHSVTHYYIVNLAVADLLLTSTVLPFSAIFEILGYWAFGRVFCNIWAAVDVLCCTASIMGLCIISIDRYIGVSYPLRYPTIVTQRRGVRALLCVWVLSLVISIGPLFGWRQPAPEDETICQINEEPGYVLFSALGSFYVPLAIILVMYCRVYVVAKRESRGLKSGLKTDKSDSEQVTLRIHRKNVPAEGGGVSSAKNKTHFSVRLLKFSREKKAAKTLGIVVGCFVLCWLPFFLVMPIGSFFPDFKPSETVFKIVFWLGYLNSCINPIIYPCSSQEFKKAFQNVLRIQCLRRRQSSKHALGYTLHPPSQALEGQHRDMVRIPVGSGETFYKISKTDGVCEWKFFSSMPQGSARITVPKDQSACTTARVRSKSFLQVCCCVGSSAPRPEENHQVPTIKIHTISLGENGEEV
The assay can be described thus: In vitro inhibition of specific binding of [3H]- prazosin to alpha-1 adrenergic receptor site in rat brain membranes. Type of assay: cell membranes.

In assay [4] the target is T2, Adrenergic receptor alpha-2 (Rattus norvegicus, UniProt P22086+P19328+P22909).
T2 sequence (P22086 whole entry): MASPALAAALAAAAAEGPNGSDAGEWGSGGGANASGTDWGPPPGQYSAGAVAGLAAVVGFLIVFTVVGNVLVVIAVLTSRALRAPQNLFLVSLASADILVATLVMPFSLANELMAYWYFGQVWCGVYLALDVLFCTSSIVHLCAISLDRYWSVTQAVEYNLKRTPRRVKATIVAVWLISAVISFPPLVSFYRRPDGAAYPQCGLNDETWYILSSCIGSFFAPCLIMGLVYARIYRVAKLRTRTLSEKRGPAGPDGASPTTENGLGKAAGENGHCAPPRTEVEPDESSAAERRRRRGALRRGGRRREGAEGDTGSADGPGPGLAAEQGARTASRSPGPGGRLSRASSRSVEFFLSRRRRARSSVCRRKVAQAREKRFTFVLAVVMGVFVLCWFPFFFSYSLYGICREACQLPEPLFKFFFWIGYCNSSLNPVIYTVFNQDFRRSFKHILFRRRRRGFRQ
T2 sequence (P19328 whole entry): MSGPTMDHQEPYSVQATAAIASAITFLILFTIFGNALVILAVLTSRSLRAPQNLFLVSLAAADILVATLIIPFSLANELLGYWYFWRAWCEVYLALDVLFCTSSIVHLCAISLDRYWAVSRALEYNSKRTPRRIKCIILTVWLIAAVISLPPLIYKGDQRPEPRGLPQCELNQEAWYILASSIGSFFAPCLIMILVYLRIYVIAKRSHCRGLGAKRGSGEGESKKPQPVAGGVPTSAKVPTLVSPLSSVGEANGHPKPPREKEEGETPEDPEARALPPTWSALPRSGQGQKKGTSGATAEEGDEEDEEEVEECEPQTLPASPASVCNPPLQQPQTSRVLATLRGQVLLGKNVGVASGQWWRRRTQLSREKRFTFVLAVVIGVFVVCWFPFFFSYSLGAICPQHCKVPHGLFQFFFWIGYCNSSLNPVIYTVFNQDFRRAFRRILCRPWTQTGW
T2 sequence (P22909 whole entry): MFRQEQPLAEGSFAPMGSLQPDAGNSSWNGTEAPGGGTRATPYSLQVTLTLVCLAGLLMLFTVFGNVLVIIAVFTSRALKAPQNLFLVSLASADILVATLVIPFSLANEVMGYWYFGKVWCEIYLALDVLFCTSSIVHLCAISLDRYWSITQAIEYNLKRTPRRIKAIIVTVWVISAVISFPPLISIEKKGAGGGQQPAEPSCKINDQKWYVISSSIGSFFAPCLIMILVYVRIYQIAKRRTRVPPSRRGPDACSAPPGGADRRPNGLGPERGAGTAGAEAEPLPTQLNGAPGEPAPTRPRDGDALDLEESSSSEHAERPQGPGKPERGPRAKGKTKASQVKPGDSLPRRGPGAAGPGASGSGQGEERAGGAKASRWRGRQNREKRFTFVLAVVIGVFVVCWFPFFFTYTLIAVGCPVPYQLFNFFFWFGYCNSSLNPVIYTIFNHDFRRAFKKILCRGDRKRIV
The assay can be described thus: In vitro inhibition of binding of [3H]-RX-821002 to alpha-2 adrenergic receptor site in rat brain membranes. Type of assay: cell membranes.

The target of a further assay is D(2) dopamine receptor (Rattus norvegicus, UniProt P61169). As to the kind of experiment: In vitro inhibition of specific binding of [3H]-YM 09151-2 to Dopamine receptor D2 site in rat striatal tissue. Type of assay: tissue-based, Striatum.
Chain of D(2) dopamine receptor (P61169 whole entry): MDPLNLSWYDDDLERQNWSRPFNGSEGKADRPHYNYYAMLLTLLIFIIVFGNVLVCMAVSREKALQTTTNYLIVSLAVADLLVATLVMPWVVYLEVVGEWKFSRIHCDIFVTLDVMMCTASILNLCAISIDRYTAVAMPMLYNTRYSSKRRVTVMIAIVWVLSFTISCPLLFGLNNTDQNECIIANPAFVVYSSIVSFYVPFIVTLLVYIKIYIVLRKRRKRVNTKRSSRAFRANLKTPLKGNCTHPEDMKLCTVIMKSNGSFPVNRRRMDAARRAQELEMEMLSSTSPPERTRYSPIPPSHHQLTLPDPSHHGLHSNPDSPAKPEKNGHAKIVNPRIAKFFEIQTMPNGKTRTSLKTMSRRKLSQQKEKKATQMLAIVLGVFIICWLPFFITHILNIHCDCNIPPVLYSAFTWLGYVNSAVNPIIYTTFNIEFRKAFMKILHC

Activity calls are given as the source filed them.

Take `O=C(NCCC1CCN(CC2COc3ccccc3O2)CC1)NC1CCCCC1` (stereo not given): the ED50 in the assay with Mus musculus [1] came to 0.69 mg/kg. In the assay with Mus musculus [2], the NA entry was “inactive”. The IC50 was determined as 42 nM in assay [3], 2 nM in assay [4] and 35 nM at D(2) dopamine receptor.

As usually defined, the ED50 is the midpoint of the dose-response relation. Lower therefore signals greater potency. One may read the IC50 as the midpoint of a concentration-inhibition curve.
